Measured values pooled from the literature.
Target: Calcium/calmodulin-dependent protein kinase type II subunit gamma (CAMK2G, Homo sapiens, UniProt Q13555)

FC(F)(F)c1ccc2c(c1)nc(-c1cccnc1)n2C1CC1 has a remaining binding of 100% (cell-free assay, competition with immobilised ligand; 1 µM).
With COc1ncc2cc3ccccc3nc2c1C#N the remaining binding was 92% (cell-free assay, competition with immobilised ligand; 5 µM).
With Cc1cnc(Nc2ccc(C(=O)N3CCC(N4CCCC4)CC3)cc2)nc1-c1cc2ccccc2s1 the remaining binding was 74% (binding, competition with immobilised ligand; 1 µM).
F[C@@H]1CCN(c2nccc(-c3cnn4ncccc34)n2)C1 gave a remaining binding of 100% (binding; 1 µM).
With O=C(c1ccc(Nc2ncc(Cl)c(-c3cc4ccccc4s3)n2)cc1)N1CCC(N2CCCC2)CC1 the remaining binding was 82% (binding, competition with immobilised ligand; 1 µM).
CC1CCCN1c1nccc(-c2cnn3ncccc23)n1 (stereo not drawn) gave a remaining binding of 100% (binding; 1 µM).
With COc1cc(-c2cn(C3CCc4ccccc4N(CC(F)(F)F)C3=O)nn2)ccc1-n1ccc(C)n1 (stereo not drawn) the remaining binding was 100% (cell-free assay, competition with immobilised ligand; 1 µM).
For CCN1CCN(Cc2ccc(C(=O)Nc3ccc(C)c(Oc4ccc5c(c4)CC(=O)N5)c3)cc2C(F)(F)F)CC1, the remaining binding was 97% (binding, competition with immobilised ligand; 1 µM).
For Nc1ncc2c(n1)-c1c([nH]c3ccc(C#CC4CC4)cc13)CCCC2, the remaining binding was 100% (binding, competition with immobilised ligand; 1 µM).
The remaining binding of CN(CCCC(F)(F)F)c1nccc(-c2cnn3ncccc23)n1 is reported as 100% (binding; 1 µM).
O=C(NCC1CCOCC1)c1n[nH]cc1NC(=O)c1c(F)cccc1F gave a remaining binding of 88% (binding, competition with immobilised ligand; 1 µM).
With O=C(N1CCS(=O)(=O)CC1)N1C[C@H](c2ccc(OC(F)(F)F)cc2)C[C@H](c2nc(C3CC3)no2)C1 the remaining binding was 100% (cell-free assay, competition with immobilised ligand; 1 µM).
The remaining binding of CN(C)c1nccc(-c2cnn3ncccc23)n1 is reported as 100% (binding; 1 µM).
C[C@@H]1CN(c2cc(-c3n[nH]c4ccc(OC5(C)CC5)cc34)ncn2)C[C@H](C)O1 has a remaining binding of 100% (cell-free assay, competition with immobilised ligand; 0.1 µM).
CNC(=O)[C@@H]1CC[C@@H](n2c(-c3ccc4cnccc4c3)nc3ccc(C(=O)NCc4cccc(C(N)=O)c4)cc32)C1 gave a remaining binding of 100% (binding, competition with immobilised ligand; 1 µM).
c1cnn2ncc(-c3ccnc(N4CCC45COC5)n3)c2c1 has a remaining binding of 91% (binding; 1 µM).
With COc1cnc(Nc2cccc(S(N)(=O)=O)c2)nc1N1CCN(c2ccccc2)CC1 the remaining binding was 94% (binding, competition with immobilised ligand; 1 µM).
CS(=O)(=O)NCC[C@H](NC(=O)c1cncc2c1cnn2-c1ccc(F)cc1)c1ccnc(S(C)(=O)=O)c1 gave a remaining binding of 99% (cell-free assay, competition with immobilised ligand; 1 µM).
With O=C(c1ccc(Nc2nccc(-c3cc4ccccc4s3)n2)cc1)N1CCC(N2CCCC2)CC1 the remaining binding was 81% (binding, competition with immobilised ligand; 1 µM).
With O=C(O)[C@H]1[C@H](Cn2nnc3ccccc3c2=O)CC[C@@H]1C(=O)c1ccc(OCCC2CCOCC2)cc1 the remaining binding was 90% (cell-free assay, competition with immobilised ligand; 1 µM).
With c1cncc(-c2cccc(Nc3nccc(NC4CCCCC4)n3)c2)c1 the remaining binding was 80% (binding, competition with immobilised ligand; 10 µM).
